The subject of data set [1] is hippocampal cultures. It counts as cell-based, rat. Conditions: for cell death response at 30 min or 60 min of incubation / time points with significant cell death differences from control: 30 μM cannabidiol, 100 μM KLS-13019, day 18–19 cultures.
The nature of data set [2]: Metabolic stability in mouse liver microsomes. It counts as in vitro ADME. The method in brief:
(§1)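 Test compound at 1 μM incubated with human or mouse liver microsomes for up to 60 min. Samples analysed by LTQ-Orbitrap XL mass spectrometry. Single determination per time point. Testosterone at 1 μM served as the metabolically labile control. Run by a contract lab.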
(In general: Microsomes from liver hold many membrane-bound enzymes, among them those of drug oxidation.)

Data set [3] addresses hERG channel (Homo sapiens, UniProt Q12809). Nature of the data set: hERG channel binding assay. The settings on record: 10 μM; [3H]-dofetilide; HEK-293. The method in brief:
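Binding to human recombinant hERG expressed in HEK-293 cells, using 3 nM [3H]-dofetilide. Test compound at 10 μM, 60 min at room temperature. Non-specific binding defined with 25 μM terfenadine. Reported as % inhibition of control specific binding. Run by a contract lab.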
For orientation: hERG is a cardiac potassium channel; its block is linked to QT prolongation.

Data set [4] is described as follows: Aqueous solubility, shaken flask method. The data set is classed as physicochemical. The method in brief:
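Shake-flask method at pH 1.2, 7.4 and 9.2. Dissolved concentration measured by HPLC against a standard curve.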

In data set [5] the test system is dissociated rat hippocampal cultures. The data set is classed as cell-based. The method in brief: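 E18 rat hippocampal cultures at days 12–14 received test compound (5 concentrations, n=5, two plates) 5 min before 30 mM ethanol plus 300 μM ammonium acetate, then 5 h at 37 °C. Medium removed and 50 μM propidium iodide applied for 15 min in the dark at room temperature. Read at Ex536/Em590 minus cell-free blank wells. IC50 from 4-parameter logistic fit.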

Data set [6] in a line: Mouse plasma pharmacokinetics. The data set is classed as in vivo, CD1 mice.
Data set [7] relates to hippocampal cultures. Put plainly: Effect of CB2 antagonist AM 630 on neuroprotection from ethanol, CFDA assay. It counts as cell-based, rat. The settings on record: AM 630 0.1 to 100 nM; 30 mM ethanol; 10 μM CBD or 100 nM KLS-13019.
For data set [8], the system named is dissociated rat hippocampal cultures. The data set is classed as cell-based. The method in brief: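 Papain-dissociated E18 rat hippocampal cells at 10,000/well in serum-free Neurobasal/B27/GlutaMAX, used at days 12–14 after a medium change. Test compound (DMSO stock diluted in DPBS, ≤0.1% DMSO; 5 concentrations, n=5, two plates) added 5 min before 30 mM ethanol plus 300 μM ammonium acetate, then 5 h at 37 °C. CFDA 15 min at 37 °C, 30 min efflux wash, Triton lysis, Ex490/Em517. EC50 from 4-parameter logistic fit.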
This is another data set of the same source.

Data set [9] in a line: Metabolic stability in human liver microsomes. The data set is classed as in vitro ADME. In a few lines: as §1
Data set [10] relates to hippocampal cultures. It counts as cell-based, rat.
Data set [11] can be described thus: Log P. The data set is classed as physicochemical.
The nature of data set [12]: Anticonvulsant activity in animal models. Conditions: in vivo.
The target in data set [13] is T1, PPARγ (Homo sapiens, UniProt P37231).
T1 sequence (P37231 1-505): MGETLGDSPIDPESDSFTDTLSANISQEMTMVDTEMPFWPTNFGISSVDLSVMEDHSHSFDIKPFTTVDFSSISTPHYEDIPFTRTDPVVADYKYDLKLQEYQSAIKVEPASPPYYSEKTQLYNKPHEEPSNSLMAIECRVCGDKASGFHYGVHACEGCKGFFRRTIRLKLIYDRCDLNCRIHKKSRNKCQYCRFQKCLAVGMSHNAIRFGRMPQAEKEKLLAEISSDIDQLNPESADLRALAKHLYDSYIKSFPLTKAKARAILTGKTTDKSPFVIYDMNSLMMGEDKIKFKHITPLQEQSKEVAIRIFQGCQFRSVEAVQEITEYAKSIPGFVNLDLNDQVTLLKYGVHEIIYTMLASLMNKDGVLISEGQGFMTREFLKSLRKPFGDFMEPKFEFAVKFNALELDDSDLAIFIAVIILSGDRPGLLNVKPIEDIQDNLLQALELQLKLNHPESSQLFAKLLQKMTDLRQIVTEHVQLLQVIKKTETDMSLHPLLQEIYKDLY
Put plainly: PPARγ agonist binding. The settings on record: 10 μM; data not shown.

Data set [14] is described as follows: Plasma protein binding, equilibrium dialysis, human plasma. The data set is classed as in vitro ADME. Conditions: 1 μM, 5 hours at 37 °C.
Data set [15] can be described thus: Plasma protein binding, equilibrium dialysis, mouse plasma. The data set is classed as in vitro ADME. Conditions: 1 μM, 5 hours at 37 °C. (In general: Equilibrium dialysis compares concentrations on both sides of a semipermeable membrane.)
In data set [16] the target is TRPV1 (Homo sapiens, UniProt Q8NER1). Put plainly: TRPV1 receptor binding screen. Conditions: 10 μM; data not shown.
Data set [17] deals with T2, 5HT1a (Homo sapiens, UniProt P08908).
T2 sequence (P08908 1-422): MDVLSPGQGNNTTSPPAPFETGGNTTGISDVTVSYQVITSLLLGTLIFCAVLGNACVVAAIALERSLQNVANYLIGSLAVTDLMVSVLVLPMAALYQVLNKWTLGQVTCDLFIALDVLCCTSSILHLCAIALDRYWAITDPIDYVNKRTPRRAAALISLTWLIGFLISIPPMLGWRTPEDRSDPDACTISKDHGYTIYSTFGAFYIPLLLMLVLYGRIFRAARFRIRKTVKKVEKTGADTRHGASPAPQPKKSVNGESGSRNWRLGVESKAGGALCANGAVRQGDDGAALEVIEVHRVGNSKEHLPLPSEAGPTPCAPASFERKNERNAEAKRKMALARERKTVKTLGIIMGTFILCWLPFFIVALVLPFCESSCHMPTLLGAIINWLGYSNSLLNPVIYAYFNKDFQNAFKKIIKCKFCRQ
Nature of the data set: 5HT1a agonist binding. The settings on record: 10 μM; data not shown.

Data set [18] has as its target CB2 (Homo sapiens, UniProt P34972). Put plainly: CB2 binding. Conditions: 10 μM; 0.8 nM radioligand; human recombinant CHO cells.
The mark [19] stands for this setting: combined ethanol + ammonium acetate.
Setting [20] is: male, CD1, mouse, plasma, po, 10 mg/kg.
[21] abbreviates: compound alone in Captisol, 5 hours, day 14 cultures.
[22] abbreviates: CD1 mice, plasma, 10 mg/kg p.o.

SMILES strings stand for the structures. In brackets after ≈: the same amount, converted by molar mass.

Sequence of hERG channel (Q12809 whole entry): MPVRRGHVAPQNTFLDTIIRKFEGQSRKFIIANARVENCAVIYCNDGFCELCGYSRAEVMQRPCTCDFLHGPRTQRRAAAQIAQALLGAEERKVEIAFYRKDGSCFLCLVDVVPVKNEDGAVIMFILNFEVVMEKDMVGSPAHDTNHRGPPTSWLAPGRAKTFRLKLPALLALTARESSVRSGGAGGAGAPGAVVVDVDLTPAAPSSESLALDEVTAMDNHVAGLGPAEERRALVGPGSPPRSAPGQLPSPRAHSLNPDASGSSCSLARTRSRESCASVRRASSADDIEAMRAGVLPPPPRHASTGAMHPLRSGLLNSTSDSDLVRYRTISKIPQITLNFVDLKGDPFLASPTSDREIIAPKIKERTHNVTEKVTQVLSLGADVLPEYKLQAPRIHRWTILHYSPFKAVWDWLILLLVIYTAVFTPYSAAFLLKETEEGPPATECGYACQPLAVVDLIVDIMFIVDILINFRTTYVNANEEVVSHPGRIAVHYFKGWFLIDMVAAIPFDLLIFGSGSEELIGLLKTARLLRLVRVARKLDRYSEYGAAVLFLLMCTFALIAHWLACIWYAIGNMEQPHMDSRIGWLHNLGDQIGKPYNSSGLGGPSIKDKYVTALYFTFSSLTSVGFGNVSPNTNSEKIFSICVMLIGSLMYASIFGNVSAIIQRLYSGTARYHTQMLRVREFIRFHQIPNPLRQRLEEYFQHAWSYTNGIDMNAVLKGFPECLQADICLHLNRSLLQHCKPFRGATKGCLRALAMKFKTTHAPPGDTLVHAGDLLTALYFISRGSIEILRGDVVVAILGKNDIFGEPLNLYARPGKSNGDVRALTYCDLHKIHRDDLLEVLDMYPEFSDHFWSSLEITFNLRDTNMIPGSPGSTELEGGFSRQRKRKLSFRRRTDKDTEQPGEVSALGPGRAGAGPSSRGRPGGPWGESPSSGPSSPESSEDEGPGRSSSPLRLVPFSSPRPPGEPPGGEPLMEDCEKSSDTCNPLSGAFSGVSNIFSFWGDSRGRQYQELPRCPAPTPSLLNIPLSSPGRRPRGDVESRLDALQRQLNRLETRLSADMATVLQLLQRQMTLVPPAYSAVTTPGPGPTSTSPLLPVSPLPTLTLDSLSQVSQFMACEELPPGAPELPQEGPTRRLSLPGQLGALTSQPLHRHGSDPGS
Sequence of TRPV1 (Q8NER1 whole entry, species assumed): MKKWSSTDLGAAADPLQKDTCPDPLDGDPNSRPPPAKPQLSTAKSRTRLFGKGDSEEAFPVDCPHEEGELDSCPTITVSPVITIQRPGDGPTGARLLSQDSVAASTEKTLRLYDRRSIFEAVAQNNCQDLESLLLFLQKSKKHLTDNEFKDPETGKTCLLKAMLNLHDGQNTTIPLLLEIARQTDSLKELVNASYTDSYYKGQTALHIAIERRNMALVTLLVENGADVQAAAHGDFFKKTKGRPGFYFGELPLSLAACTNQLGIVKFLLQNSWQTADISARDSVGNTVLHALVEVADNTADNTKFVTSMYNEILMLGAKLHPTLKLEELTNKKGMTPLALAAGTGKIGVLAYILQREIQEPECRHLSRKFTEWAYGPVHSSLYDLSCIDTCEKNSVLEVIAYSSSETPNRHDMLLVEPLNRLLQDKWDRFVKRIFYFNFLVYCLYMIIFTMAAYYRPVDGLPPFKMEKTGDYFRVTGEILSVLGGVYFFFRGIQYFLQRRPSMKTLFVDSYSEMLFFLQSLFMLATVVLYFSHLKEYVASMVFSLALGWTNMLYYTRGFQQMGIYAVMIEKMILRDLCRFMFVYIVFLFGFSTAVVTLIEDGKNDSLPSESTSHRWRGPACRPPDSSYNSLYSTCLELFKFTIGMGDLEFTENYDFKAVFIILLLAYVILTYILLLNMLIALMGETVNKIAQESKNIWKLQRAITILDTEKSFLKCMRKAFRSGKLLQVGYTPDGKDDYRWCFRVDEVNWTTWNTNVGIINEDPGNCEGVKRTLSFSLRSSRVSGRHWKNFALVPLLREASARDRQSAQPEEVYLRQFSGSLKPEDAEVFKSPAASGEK
Sequence of CB2 (P34972 whole entry): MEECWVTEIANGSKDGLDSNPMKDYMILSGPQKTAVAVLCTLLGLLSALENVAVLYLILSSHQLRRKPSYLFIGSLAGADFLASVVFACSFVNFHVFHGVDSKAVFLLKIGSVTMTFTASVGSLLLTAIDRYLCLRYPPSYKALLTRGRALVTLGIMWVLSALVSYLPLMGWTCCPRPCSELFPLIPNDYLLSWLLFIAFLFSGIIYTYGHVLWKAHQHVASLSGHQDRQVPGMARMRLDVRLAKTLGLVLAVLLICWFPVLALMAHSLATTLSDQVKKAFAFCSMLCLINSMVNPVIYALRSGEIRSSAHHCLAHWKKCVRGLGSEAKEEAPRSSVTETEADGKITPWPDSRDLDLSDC

Consider `O=C1CSC(c2ccccc2Cl)c2cc(Cl)ccc2N1` (stereo not shown) [CGP-37157, 7-Chloro-5-(2-chlorophenyl)-1,5-dihydro-4,1-benzothiazepin-2(3H)-one, reference compound], for which, in [1] (5 hours, day 14 cultures), the “concentration with significant increase in propidium iodide fluorescence” value came out at 100 µM.
In the case of `C=C(C)[C@@H]1CCC(C)=C[C@H]1c1c(O)cc(CCCCC)cc1O` [Cannabidiol, reference compound], in [1], the “cell death response at 30 min or 60 min of incubation” value was “no significant changes from controls” and the “time points with significant cell death differences from control” value is at least 3 h. The compound also returned a half-life at 1 μM in [2] (mouse, liver microsomes) below 5 min. The “hERG Potassium channel % Inhibition of specific binding” value in [3] is given as 73%. The same compound gave a solubility in data set [4] (aqueous medium) of 17 µM (≈ 5.35 µg/mL). The “efficacy of neuroprotection back to control levels (PI)” value in data set [5] (setting [19]) is “full efficacy”. In addition, the “CL IV 2 mg/kg” value in data set [6] (CD1 mice, IV 2 mg/kg) was 120 mL/min/kg. In data set [6] (CD1 mice, plasma, 10 mg/kg p.o., 10 mg/kg), the “T 1/2 p.o.” value worked out at 207 min. The same compound gave a distribution volume (Vd) in data set [6] (male, CD1, mouse, plasma, iv, 2 mg/kg) of 7.5 L/kg. The compound further had a bioavailability in data set [6] (male, CD1, mouse, plasma, oral, 10 mg/kg) of 8%. In data set [6] (setting [20]), this compound yielded an AUC of 268 ng·h/mL and a Cmax of 51 ng/mL. For the same compound, the “effect of CB2 antagonist AM 630 on compound-mediated neuroprotection” value in [7] is given as “significantly attenuated”. Also, the “efficacy of neuroprotection back to control levels (CFDA)” value in [8] (setting [19]) is on record as “full efficacy”. The “concentration required for full efficacy against oxidative stress toxicity” value in data set [8] (hippocampal cultures) was determined as 10 µM. The half-life at 1 μM in data set [9] (human, liver microsomes) is 3.75 min.
For the compound `C=C(C)[C@@H]1CCC(C)=C[C@H]1c1c(O)cc(CC2CN(C(C)=O)C2)cc1O` [KLS-13019], in data set [1], the “cell death response at 30 min or 60 min of incubation” value was “no significant changes from controls” and the “time points with significant cell death differences from control” value is at least 3 h. For the same compound, the “TC50, cell death assay” value in [1] (setting [21]) was around 100000 nM. In addition, the “TC50, neuronal viability assay” value in [10] (setting [21]) was determined as 81000 nM. In addition, in data set [10] (day 14 cultures, 5 hours), the “maximal toxicity, % of control values” is 73 ± 3 % of control. In addition, in data set [10] (day 19 cultures, time course at 30 μM cannabidiol, 100 μM KLS-13019), the “maximal achieved toxicity, % of control, neuronal viability assay” value is listed as 62 ± 3 % of control. Moreover, the “fold increase in TC50 relative to CBD” value in data set [10] (viability and cell death assays) turned out to be 5 fold. Besides, in data set [2] (mouse liver microsomes, 1 μM), the “Microsomal stability Mouse T 1/2” value worked out at 5.67 min. For the same compound, the “Log P” value in data set [11] turned out to be 3.42. The “anticonvulsant activity in animal models” value in [12] is “lack of anticonvulsant activity”. Besides, the “hERG Potassium channel % Inhibition of specific binding” value in data set [3] was found to be 12%. Besides, in [4], the Aqueous solubility stood at 87 µM and the “fold increase in aqueous solubility in comparison to CBD” value was “> five”. The “receptor binding PPARγ (agonist)” value in data set [13] was “no detectable interactions”. Moreover, in data set [14], the “Plasma protein binding Human % bound” value came to 99.2%. Also, the “Plasma protein binding Mouse % bound” value in data set [15] is on record as 99.2%. In data set [5] (setting [19]), the “efficacy of neuroprotection back to control levels (PI)” value is listed as “full efficacy” and the “fold increase in neuroprotective potency vs CBD (relative IC50s, PI)” value was determined as 15 fold. In [5] (read-out: IC50 for PI (neuroprotection), 30 mM Ethanol + 300 μM Ammonium Acetate, 5 hours, days 12–14), the IC50 was 203 nM. In data set [6] (CD1 mice, IV 2 mg/kg), the “CL IV 2 mg/kg” value turned out to be 76.7 mL/min/kg and the “Vss IV 2 mg/kg” value was 3.2 L/kg. In addition, in data set [6] (setting [22]), the AUC p.o. was 617 ng·h/mL, the maximum concentration (Cmax) at 10 mg/kg p.o. stood at 1080 ng/mL and the Tmax p.o. is 15 min. In addition, the “F% (oral bioavailability)” value in data set [6] (CD1 mice, oral 10 mg/kg, IV 2 mg/kg) is recorded as 67%. The “fold increase in F% in comparison to CBD” value in data set [6] (mice) was above 8 fold. In addition, the “fold increase in AUC compared to CBD” value in [6] (mice, 10 mg/kg p.o.) worked out at 2.3 fold. In data set [6] (mice, i.v. 2 mg/kg), the “clearance (CL), i.v. arm” value is on record as 4.6 mL/min/kg. Further, the “increase in T 1/2 in comparison to CBD” value in data set [6] (mice, p.o.) is reported as “more than 50%”. Also, in [16], the “receptor binding TRPV1 (agonist)” value is on record as “no detectable interactions” and the “receptor binding TRPV1 (antagonist)” value is on record as “no detectable interactions”. For the same compound, the “effect of CB2 antagonist AM 630 on compound-mediated neuroprotection” value in [7] is “had no effect”. The “receptor binding to 5HT-1a agonist site” value in data set [17] is given as “no detectable interactions”. Also, in [8] (setting [19]), the “efficacy of neuroprotection back to control levels (CFDA)” value is on record as “full efficacy” and the “fold increase in neuroprotective potency vs CBD (relative EC50s, CFDA)” value came to 31 fold. In data set [8] (read-out: EC50 for CFDA (neuroprotection), 30 mM Ethanol + 300 μM Ammonium Acetate, 5 hours, days 12–14), the concentration for a half-maximal effect (EC50) is 127 ± 27 nM. In addition, in [9] (human liver microsomes, 1 μM), the “Microsomal stability Human T 1/2” value was determined as 5.69 min. For the same compound, in data set [18], the “displacement of 3H-WIN-55212-2 radioactivity at CB2” value is 55%.

One may read the half-life as the time needed for the level to fall by half in the phase considered. Read a low half-life as rapid decline. A word on the solubility: it is the concentration that dissolves in the medium under given conditions. High values mean a readily soluble substance, low ones a poorly soluble substance. The term Vd denotes a proportionality between amount in the body and measured concentration, not a real space. As a reminder, the bioavailability is the share of a dose that reaches the circulation, judged against a reference dose that is usually intravenous. Broadly, the AUC is concentration integrated over time. Read a high AUC as high exposure. A word on the Cmax: it is the highest concentration seen after dosing. By Log P is commonly meant the decadic logarithm of the partition coefficient of the neutral form, usually between octanol and water. Broadly, the Aqueous solubility is how much of the substance goes into solution per volume. A higher Aqueous solubility goes with much dissolved substance. In general, IC50 refers to the concentration that gives 50% inhibition. In general, EC50 refers to the concentration giving half of the maximal effect.

The record behind these values is PMC6150782 (Journal of molecular neuroscience : MN, 2018).
